High-throughput results: PubChem BioAssay, Broad Institute
A selection: hits, their analogues and other compounds. The true share with any hit is near 2.9%.
Cneo AK release = Cryptococcus neoformans lysis via adenylate kinase release. C. neoformans lysis, adenylate kinase release luminescence, 4 h; normalised: neutral wells 0, clomiphene wells 100. lysis activity, % at 15 µM. 360,000 compounds, 0.2% hits;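 active = mean lysis activity across replicates of at least 80%, whatever share of replicates individually reach that level; inactive = mean lysis activity below 80%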
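Material: C. neoformans cells; Schedule: 4 h static compound exposure, 37 °C, read 1 h post-reagent; Measured by: adenylate kinase release luminescence; Read-out: signal increase indicating cell lysis; Controls: Clomiphene as positive lysis control.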
CDK5 inh = CDK5/p35 (human) kinase inhibition. Recombinant CDK5/p35, ADP-Glo luminescence, 60 min. 330,000 compounds, 0.01% hits. inhibition, % at 10 µM. Q00535+Q15078. AID 488839;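 active = highest replicate inhibition of at least 50% and at least 75% of replicates reaching 50%; inconclusive = only one of the two criteria met; inactive = both criteria failed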
dFosB activator = enhances mouse delta FosB homodimer DNA binding. purified delta FosB, TAMRA-CDK5 oligo fluorescence polarization; percent of positive-control signal above neutral wells. activation, % at 25 µM. 340,000 compounds, 0.99% hits;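 active = mean activation above about 17%, with every replicate also reaching it, limit read from the data, passing the limit was not always enough; inconclusive = only one of the two conditions met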
Target sequence (P13346 whole entry, looked up): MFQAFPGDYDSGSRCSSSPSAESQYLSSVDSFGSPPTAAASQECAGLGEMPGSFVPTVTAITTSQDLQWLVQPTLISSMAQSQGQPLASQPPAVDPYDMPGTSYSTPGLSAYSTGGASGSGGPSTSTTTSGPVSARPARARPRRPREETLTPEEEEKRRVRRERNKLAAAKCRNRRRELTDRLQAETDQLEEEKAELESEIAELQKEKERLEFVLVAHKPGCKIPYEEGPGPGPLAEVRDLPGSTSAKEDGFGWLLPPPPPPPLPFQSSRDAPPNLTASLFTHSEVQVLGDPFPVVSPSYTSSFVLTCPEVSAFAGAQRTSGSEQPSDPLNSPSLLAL
Env fusion inh = HIV envelope-mediated fusion inhibition. inhibition, % at 12.3 µM. 360,000 compounds, 1.1% hits. AID 651610. HeLa-JRFL Env/CEM21 cell fusion, luciferase;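 active = mean replicate inhibition score of at least 50 and every replicate individually at or above 50; inconclusive = only one of the two criteria met; inactive = mean below 50 and not all replicates reaching 50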
INS-1E GSIS act = GLuc luminescence reporter in INS-1E cells, primary screen for activators of glucose-dependent secretion of insulin. INS-1E GLuc reporter insulin secretion, 2-3 h. activation, % at 16.6 µM. 370,000 compounds, 0.61% hits. AID 743287;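 active = lowest replicate activation of at least 40%, so every replicate reaches that level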
PAX8 inh HTS = lowers PAX8-driven luciferase in RMG-I cells; RMG-I TPO-luciferase reporter, SteadyGlo, 24 h; inhibition, % at 12.6 µM; 360,000 compounds, 1.2% hits;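 active = mean replicate inhibition at least 60% with every replicate also reaching 60%; inconclusive = only one of the two criteria is met; inactive = mean below 60% and not all replicates reaching 60%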;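 also: luciferase light reporting Pax8 driven TPO promoter activity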
Of the large screens only hits and unclear results are named; the others gave an inactive call; [ ] = dose if it differs, or a comment.

CC(=O)N(C)C[C@H]1Oc2ncc(C#C[C@H](C)O)cc2C(=O)N([C@@H](C)CO)C[C@H]1C	none (no result: CDK5 inh, dFosB activator, PAX8 inh HTS)
CCCCN1CC(COCc2ccccc2)Oc2cccc(Oc3ccc(C(C)C)cc3)c2S1(=O)=O (configuration not stated)	Env fusion inh 63
O=C(Nc1cccnc1)c1cc(-c2ccc(Cl)c(Cl)c2)on1	dFosB activator 75.6
O=C1c2ccccc2C(=O)c2c(NCCCN(CCO)CCO)cccc21	dFosB activator 56 (no result: Cneo AK release)
COc1ccc(/C=N/Nc2nonc2N)c(OC)c1	Env fusion inh 65 (no result: Cneo AK release)
COc1ccc(NC(=O)Nc2ccc3c(c2)CC(=O)N([C@H](C)CO)C[C@H](C)[C@H](CN(C)S(=O)(=O)c2cccs2)O3)cc1	Env fusion inh 70[16.7 µM] (no result: CDK5 inh, dFosB activator)
Cc1ccc(N2C(=O)N3[C@H](c4cccc(C)c4)[C@@H]4C(=O)N(Cc5ccccc5)C(=O)[C@@H]4[C@]3(C)C2=O)cc1	Env fusion inh 81.3
COCC#Cc1cnc2c(c1)C(=O)N([C@@H](C)CO)C[C@@H](C)[C@@H](CN(C)C(=O)C1CC1)O2	Cneo AK release 87 (no result: CDK5 inh, dFosB activator, PAX8 inh HTS)
O=c1ccn(Cc2ccccc2)cc1	none
COc1ccc(NC(=O)Nc2ccc3c(c2)CC(=O)N([C@H](C)CO)C[C@H](C)[C@@H](CN(C)Cc2ccc(-c4ccccc4)cc2)O3)cc1	PAX8 inh HTS 68.2 (no result: CDK5 inh, dFosB activator)
CC(C)N1C(=O)C2(OCCCO2)c2cc(Br)ccc21	Cneo AK release 84
COc1cccc(OCCN2CCN(c3ncnc4c3cnn4-c3ccccc3)CC2)c1	none (no result: INS-1E GSIS act)
Cc1ccnc(NC(=O)CCNC(=O)c2ccc(Br)cc2)c1	Env fusion inh 57 (no result: CDK5 inh, dFosB activator, INS-1E GSIS act)
CCCC#Cc1cnc2c(c1)C(=O)N([C@@H](C)CO)C[C@H](C)[C@@H](CN(C)C(=O)C1CC1)O2	none (no result: CDK5 inh, dFosB activator, PAX8 inh HTS)
C[C@@H]1CN([C@H](C)CO)C(=O)Cc2cc(NC(=O)Nc3ccccc3)ccc2O[C@@H]1CN(C)Cc1ccc(-c2ccccc2)cc1	none (no result: CDK5 inh, dFosB activator)
C[C@H]1CN([C@@H](C)CO)S(=O)(=O)c2ccc(C3=CCCC3)cc2O[C@H]1CN(C)S(=O)(=O)c1ccc(F)cc1	none (no result: CDK5 inh, dFosB activator, PAX8 inh HTS)
C[C@@H]1CCCCO[C@H](CN(C)C(=O)C2CCCCC2)[C@@H](C)CN([C@@H](C)CO)C(=O)c2cc(NC(=O)Nc3ccc(F)cc3)ccc2O1	Env fusion inh 57.4[16.7 µM], PAX8 inh HTS 103.9 (no result: CDK5 inh, dFosB activator)
C[C@H](CO)N1C[C@H](C)[C@@H](CN(C)C(=O)Nc2cccc(C(F)(F)F)c2)OCc2ccccc2-c2ccccc2C1=O	Env fusion inh 58[16.7 µM] (no result: CDK5 inh, dFosB activator)
COCC(=O)Nc1ccc2c(c1)OC[C@H](C)N(C(=O)NC(C)C)C[C@H](C)[C@H](OC)CN(C)C2=O	none (no result: CDK5 inh, dFosB activator)
COc1ccc(-c2cc(C(=O)Nc3cccnc3Cl)no2)cc1	none
C[C@@H]1CN([C@H](C)CO)C(=O)c2cc(-c3ccncc3)cnc2O[C@@H]1CN(C)S(=O)(=O)c1ccc(F)cc1	none (no result: CDK5 inh, dFosB activator, Env fusion inh)
C[C@@H]1CN([C@@H](C)CO)C(=O)c2cc(NC(=O)Nc3ccc(C(F)(F)F)cc3)ccc2O[C@@H](C)CCCCO[C@@H]1CN(C)CC1CCCCC1	PAX8 inh HTS 108 (no result: CDK5 inh, dFosB activator)
Cc1cccc2sc(N(CCCN(C)C)C(=O)c3ccc(S(=O)(=O)N4CCc5ccccc5C4)cc3)nc12	dFosB activator 62.2
O=C(C[C@H]1CC[C@H]2[C@@H](COC[C@@H](O)CN2S(=O)(=O)c2cccc(Cl)c2)O1)Nc1ccccc1	none (no result: CDK5 inh, dFosB activator, Env fusion inh)
CC(C)NC(=O)N(C)C[C@@H]1OCCCC[C@H](C)Oc2ccc(NC(=O)CCC(F)(F)F)cc2C(=O)N([C@H](C)CO)C[C@H]1C	none (no result: Cneo AK release, CDK5 inh, dFosB activator)
CCN1C(=O)[C@H]2[C@H]3CN=C(SCc4ccccc4)N3[C@@](C)(C(=O)OC)[C@H]2C1=O	none
COc1ccc(-c2ccc3c(c2)[C@H]2[C@H](CCN2C(=O)C2CCCCC2)[C@H](CO)N3C)cc1	none (no result: CDK5 inh, dFosB activator, Env fusion inh)
Cc1cccc2nc(-c3cccc(NC(=O)Cc4ccccc4)c3)cn12	none
CC(C)NC(=O)Nc1ccc2c(c1)C(=O)N([C@H](C)CO)C[C@H](C)[C@@H](CN(C)C(=O)Nc1ccc(C(F)(F)F)cc1)OCCCC[C@H](C)O2	none (no result: CDK5 inh, dFosB activator)
C/C=C/COC(=O)c1[nH]c2c(c1C)C(=O)CC(c1ccc(N(C)C)cc1)C2 (configuration not stated)	dFosB activator 84.6
Cc1ccccc1C(=O)Nc1cccc(C(=O)N/N=C/c2ccc3c(c2)OCO3)c1	none
CCOc1ccc(-n2cc(C(=O)NCCOC)c3cc(OC)c(OC)cc3c2=O)cc1	none
C[C@@H]1CN([C@@H](C)CO)C(=O)Cc2cc(NC(=O)C3CCCCC3)ccc2O[C@H]1CN(C)S(=O)(=O)c1ccccc1	Env fusion inh 63
O=C(c1ccccc1)N(C(=O)c1ccccc1)c1ncnc2c1C(c1ccccc1)c1c(ccc3ccccc13)O2 (configuration not stated)	PAX8 inh HTS 72
CC(=O)Nc1ccc(NC(=O)C(=O)NCC(c2ccco2)N2CCc3ccccc32)cc1 (configuration not stated)	none (no result: Env fusion inh)
Cc1cccc2sc(NNC(=O)c3cc(-c4cccs4)nc4ccccc34)nc12	Env fusion inh 85.2 (no result: INS-1E GSIS act)
COc1ccc(N2CCn3c2nc2c3c(=O)n(CCCc3ccccc3)c(=O)n2C)c(OC)c1	Env fusion inh 73.3 (no result: Cneo AK release, INS-1E GSIS act)
Cc1[nH]c2ccccc2c1C(=O)C(C)OC(=O)c1ccc([N+](=O)[O-])o1 (configuration not stated)	PAX8 inh HTS 62
Cn1c(=O)c2nc(NCc3ccccc3)cnc2n(C)c1=O	none (no result: Env fusion inh, PAX8 inh HTS)
COCC#Cc1cnc2c(c1)C(=O)N([C@@H](C)CO)C[C@@H](C)[C@H](CN(C)C(=O)c1cccnc1)O2	none (no result: CDK5 inh, dFosB activator, PAX8 inh HTS)
CCC(=O)N1CCN(c2ccc(-n3c(=O)ccc4cnc5ccc(-c6cnc7ccccc7c6)cc5c43)cc2C(F)(F)F)CC1	Env fusion inh 59, PAX8 inh HTS 71 (no result: Cneo AK release, CDK5 inh, dFosB activator)
O=C(NCC[C@H]1CC[C@H](NS(=O)(=O)c2cccc(Cl)c2)[C@@H](CO)O1)c1cnccn1	none (no result: CDK5 inh, dFosB activator)
COc1cc(OC)c2c(-c3ccccc3)cc(C3CCCCC3)nc2c1	INS-1E GSIS act 42
Cc1ccc(S(=O)(=O)N(C)C[C@@H]2OCCCC[C@@H](C)Oc3ccc(N(C)C)cc3C(=O)N([C@H](C)CO)C[C@@H]2C)cc1	none (no result: CDK5 inh, dFosB activator)
Cc1nn(-c2ccccc2)c2c1C(O)CC(C)(C)C2 (configuration not stated)	INS-1E GSIS act 67.0
O=C(COC(=O)c1n[nH]c(=O)c2ccccc12)NCc1ccccc1	none
O=S(=O)(Nc1ccc(-c2csc(-c3ccccc3)n2)cc1)c1ccc(F)cc1	none (no result: Env fusion inh, INS-1E GSIS act, PAX8 inh HTS)
C=CCc1cc(C)ccc1OCCOCCC(C(=O)OCC)C(=O)OCC	PAX8 inh HTS 79 (no result: Cneo AK release, Env fusion inh)
Cc1cccc(C(=O)Nc2ccc(C(=O)N/N=C/c3ccc4c(c3)OCO4)cc2)c1	none
C[C@H]1CN([C@@H](C)CO)C(=O)c2cc(-c3ccncc3)cnc2O[C@H]1CN(C)C(=O)Nc1ccc2c(c1)OCO2	none (no result: CDK5 inh, dFosB activator, PAX8 inh HTS)
CCCN1[C@@H]2c3ccc(-c4ccncc4)c(=O)n3C[C@@H]2[C@@H](CO)[C@@H]1C(=O)OC	none (no result: Cneo AK release, CDK5 inh, dFosB activator, Env fusion inh, PAX8 inh HTS)
Cc1nnc(NC(=O)CSCc2ccccc2)s1	none (no result: INS-1E GSIS act)
